Assay results from paper PMC3133600 (Journal of the American Chemical Society, 2011).
Where two headings read alike, the source gives them in different places.

What was measured:
[1] = test system: HIF-1α levels in MCF7 cells; assay: Cellular HIF-1α levels; type: cell-based, human; details: 24 hours
[2] = target: T1, human JMJD2C(1–420) (Homo sapiens, UniProt Q9H3R0); type: biochemical; details: at up to 50 μM, the highest concentration tested
T1 sequence (Q9H3R0 1-420): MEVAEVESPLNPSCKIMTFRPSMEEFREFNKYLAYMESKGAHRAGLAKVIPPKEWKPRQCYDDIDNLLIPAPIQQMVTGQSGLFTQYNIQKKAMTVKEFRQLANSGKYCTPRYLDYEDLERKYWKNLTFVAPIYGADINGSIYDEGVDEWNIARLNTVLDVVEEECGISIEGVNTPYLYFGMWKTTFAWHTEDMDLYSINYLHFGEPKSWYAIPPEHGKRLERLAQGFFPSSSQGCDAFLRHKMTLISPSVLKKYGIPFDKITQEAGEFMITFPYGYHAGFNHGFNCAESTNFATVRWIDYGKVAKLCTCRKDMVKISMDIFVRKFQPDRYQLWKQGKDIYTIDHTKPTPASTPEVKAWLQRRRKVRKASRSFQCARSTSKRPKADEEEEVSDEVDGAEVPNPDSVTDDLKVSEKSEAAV

[3] = target: T2, JMJD2A (H3K9me3 and H3K36me3 demethylase) (Homo sapiens, UniProt O75164); assay: JMJD2A enzyme inhibition in vitro; type: biochemical; details: at up to 50 μM, the highest concentration tested
T2 sequence (O75164 1-1064): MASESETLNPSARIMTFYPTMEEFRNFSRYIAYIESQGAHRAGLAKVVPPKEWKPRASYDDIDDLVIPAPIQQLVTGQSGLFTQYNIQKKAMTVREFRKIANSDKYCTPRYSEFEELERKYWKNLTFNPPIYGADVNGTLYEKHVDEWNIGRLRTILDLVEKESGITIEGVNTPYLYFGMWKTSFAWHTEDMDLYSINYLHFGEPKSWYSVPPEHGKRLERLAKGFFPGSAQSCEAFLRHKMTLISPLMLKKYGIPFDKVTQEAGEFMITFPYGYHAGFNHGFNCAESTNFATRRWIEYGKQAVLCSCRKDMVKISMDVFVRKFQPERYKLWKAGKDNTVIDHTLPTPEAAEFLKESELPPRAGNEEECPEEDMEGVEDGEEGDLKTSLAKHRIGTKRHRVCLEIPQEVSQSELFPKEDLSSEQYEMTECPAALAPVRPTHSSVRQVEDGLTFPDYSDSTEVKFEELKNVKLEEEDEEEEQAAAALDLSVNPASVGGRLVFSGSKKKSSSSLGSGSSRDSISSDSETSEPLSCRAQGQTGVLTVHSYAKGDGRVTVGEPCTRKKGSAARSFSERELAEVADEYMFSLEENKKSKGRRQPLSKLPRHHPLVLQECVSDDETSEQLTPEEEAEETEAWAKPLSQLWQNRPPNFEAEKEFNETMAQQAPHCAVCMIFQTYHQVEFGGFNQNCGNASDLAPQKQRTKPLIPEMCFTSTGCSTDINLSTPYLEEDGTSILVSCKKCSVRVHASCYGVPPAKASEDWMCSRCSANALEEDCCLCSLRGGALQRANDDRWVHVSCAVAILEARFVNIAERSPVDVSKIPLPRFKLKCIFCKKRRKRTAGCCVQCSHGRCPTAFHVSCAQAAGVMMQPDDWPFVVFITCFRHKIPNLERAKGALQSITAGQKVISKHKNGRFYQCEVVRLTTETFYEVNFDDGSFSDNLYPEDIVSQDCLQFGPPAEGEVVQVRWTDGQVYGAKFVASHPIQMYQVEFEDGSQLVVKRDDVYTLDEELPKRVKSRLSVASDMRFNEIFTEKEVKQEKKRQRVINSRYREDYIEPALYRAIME

[4] = target: FAD-dependent demethylase, LSD1 (Homo sapiens, UniProt O60341); assay: LSD1 enzyme inhibition in vitro; type: biochemical; details: at up to 50 μM, the highest concentration tested
[5] = test system: class I or class II HDACs; assay: HDAC enzyme inhibition in vitro; type: biochemical; details: at up to 50 μM, the highest concentration tested
[6] = test system: JMJD2C-sensitive oesophageal carcinoma cell line KYSE150; assay: KYSE150 growth inhibition assay; type: cell-based; details: read-out: GI50, KYSE150 cell growth; treatment for 48 hours
[7] = Stability in KYSE150 cell growth media; type: in vitro ADME; details: 37 °C, 48 hours, extraction with 3:1 chloroform:isopropanol
[8] = test system: H3K4me3 and H3K9me3 levels in KYSE150 cells; type: cell-based
Outline: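 KYSE150 cells were immunostained for H3K4me3 and H3K9me3 in a quantitative image-based assay. Image quantification gave half-maximal effective concentrations for each mark.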

[9] = test system: H3K4me3 and H3K9me3 levels in MCF7 cells; type: cell-based, human
[10] = test system: JMJD2C(1–420)-GFP fusion protein in HeLa cells; assay: H3K9me3 immunostaining in HeLa cells ectopically expressing JMJD2C; type: cell-based, human; details: 10 μM, 48 hours
Outline: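 HeLa cells were transfected with JMJD2C(1–420)-GFP, then treated with DMSO or 10 μM test compound. After 48 h they were immunostained with anti-H3K9me3 antibody and DAPI nuclear stain. H3K9me3 was compared in GFP-transfected cells.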

[11] = test system: histone methylation marks in KYSE150 cells; assay: Western blotting of histone methylation marks in KYSE150 cells; type: cell-based; details: 48 hours
Outline: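 KYSE150 cells received DMSO, DFO 150 μM or DMOG 1 mM as positive controls for Fe²⁺/α-ketoglutarate hydroxylase inhibition, or test compound at 5, 10 or 15 μM, for 48 h. Histone methylation marks were assessed by Western blot, with histone levels based on coomassie stain.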

[12] = test system: C2C12 cells; assay: Myotube formation in C2C12 cells; type: cell-based; details: C2C12 cells in differentiation media, 6 days
Outline: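 C2C12 cells in differentiation media were given DMSO or test compound at 1, 2 or 4 μM. After 6 days they were immunostained with anti-myosin heavy chain antibody plus DAPI. MHC-positive myotubes were scored from the images.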

[13] = test system: UTX-targeted genes Myog and CKm in C2C12 cells; assay: RT-PCR of UTX-targeted genes during myogenesis; type: cell-based; details: differentiating C2C12 myoblast, 1, 2 and 4 μM, 6 days
Outline: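 Differentiating C2C12 myoblasts were given DMSO or test compound (1, 2, 4 μM) in differentiation media. mRNA was collected after 6 days, and RT-PCR measured Myog and Ckm.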

[14] = DFO at 150 μM, DMOG at 1 and 2 mM

SMILES | cellular HIF-1α levels [1, 14] | inhibition of enzymatic activity of JMJD2C [2] | inhibition of enzymatic activity of JMJD2A [3] | inhibition of enzymatic activity of LSD1 [4] | inhibition of enzymatic activity of HDACs [5] | GI50 [6] | recovered unchanged after incubation in cell growth media [7] | increase of the H3K9me3 mark [8] | EC50 ([8]; read-out: EC50 for H3K4me3) | EC50 ([8]; read-out: EC50 for H3K9me3) | increase of the H3K9me3 mark [9] | EC50 ([9]; read-out: EC50 for H3K4me3) | EC50 ([9]; read-out: EC50 for H3K9me3) | cellular HIF-1α levels ([1]; at up to 15 μM, the highest concentration tested) | reduction of H3K9me3 level by JMJD2C(1–420)-GFP [10] | methylation of H3K4, H3K9, H3K27 and H3K36 (Western blotting) ([11]; KYSE150 cells, 5, 10 and 15 μM, concentration-dependent) | cellular levels of H3K79me3 and H4K20me3 ([11]; KYSE150 cells) | concentration sufficient to prevent the formation of MHC-positive myotubes [12] | expression of UTX-targeted genes Myog and CKm (RT-PCR) [13]
CC(=O)N(O)CCCCCNC(=O)CCC(=O)N(O)CCCCCNC(=O)CCC(=O)N(O)CCCCCN [DFO, desferoxamine] | significantly increased |  |  |  |  |  |  |  |  |  |  |  |  |  |  |  |  |  | 
COC(=O)CNC(=O)C(=O)OC [DMOG] | significantly increased |  |  |  |  |  |  |  |  |  |  |  |  |  |  |  |  |  | 
COC(=O)/C=C/C(=O)N(O)CCCCNCc1ccc(COC(=O)Nc2cccc3ccccc23)cc1 [Methylstat, methylstat] |  | does not inhibit | does not inhibit | does not inhibit | does not inhibit | ~5.1 µM | 88% | 10.8 fold | 10.3 µM | 8.6 µM | 4.5 fold | 6.7 µM | 6.3 µM | did not affect | reversed | induces hypermethylation | induces increased cellular levels | 2 µM | loss of expression
